# Calls of active or inactive are those of the source.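 How the source made its calls, unless noted: active means viability at or below 10% of carrier control in both of two separate runs; inconclusive means viability at or below 10% in only one of the two runs; inactive means the rest.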
# How the values were obtained:
# [1] = Her2 expression decrease, cell viability multiplex – SKBR3 breast tumor cells, AlphaScreen, ATP viability, primary screen (AID 461;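 active means Her2 level under about 52% in both replicate screens, with viability over 70% of control, limit read from the data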;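 on Her2 level: lower value means less Her2 protein in the cells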;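 on viability: percent of carrier control wells set as 100% viability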); conditions: SKBR3 Her2 protein level, 18-24 h, measured here: SKBR3 viability, ATP luminescence, at 10 µM
# [2] = molecular target: Receptor tyrosine-protein kinase erbB-2 (Homo sapiens) (UniProt P04626); assay: as above; conditions: 18-24 h, at 10 µM, stronger effect = lower value
# Receptor tyrosine-protein kinase erbB-2 (Homo sapiens), sequence (P04626 whole entry, looked up): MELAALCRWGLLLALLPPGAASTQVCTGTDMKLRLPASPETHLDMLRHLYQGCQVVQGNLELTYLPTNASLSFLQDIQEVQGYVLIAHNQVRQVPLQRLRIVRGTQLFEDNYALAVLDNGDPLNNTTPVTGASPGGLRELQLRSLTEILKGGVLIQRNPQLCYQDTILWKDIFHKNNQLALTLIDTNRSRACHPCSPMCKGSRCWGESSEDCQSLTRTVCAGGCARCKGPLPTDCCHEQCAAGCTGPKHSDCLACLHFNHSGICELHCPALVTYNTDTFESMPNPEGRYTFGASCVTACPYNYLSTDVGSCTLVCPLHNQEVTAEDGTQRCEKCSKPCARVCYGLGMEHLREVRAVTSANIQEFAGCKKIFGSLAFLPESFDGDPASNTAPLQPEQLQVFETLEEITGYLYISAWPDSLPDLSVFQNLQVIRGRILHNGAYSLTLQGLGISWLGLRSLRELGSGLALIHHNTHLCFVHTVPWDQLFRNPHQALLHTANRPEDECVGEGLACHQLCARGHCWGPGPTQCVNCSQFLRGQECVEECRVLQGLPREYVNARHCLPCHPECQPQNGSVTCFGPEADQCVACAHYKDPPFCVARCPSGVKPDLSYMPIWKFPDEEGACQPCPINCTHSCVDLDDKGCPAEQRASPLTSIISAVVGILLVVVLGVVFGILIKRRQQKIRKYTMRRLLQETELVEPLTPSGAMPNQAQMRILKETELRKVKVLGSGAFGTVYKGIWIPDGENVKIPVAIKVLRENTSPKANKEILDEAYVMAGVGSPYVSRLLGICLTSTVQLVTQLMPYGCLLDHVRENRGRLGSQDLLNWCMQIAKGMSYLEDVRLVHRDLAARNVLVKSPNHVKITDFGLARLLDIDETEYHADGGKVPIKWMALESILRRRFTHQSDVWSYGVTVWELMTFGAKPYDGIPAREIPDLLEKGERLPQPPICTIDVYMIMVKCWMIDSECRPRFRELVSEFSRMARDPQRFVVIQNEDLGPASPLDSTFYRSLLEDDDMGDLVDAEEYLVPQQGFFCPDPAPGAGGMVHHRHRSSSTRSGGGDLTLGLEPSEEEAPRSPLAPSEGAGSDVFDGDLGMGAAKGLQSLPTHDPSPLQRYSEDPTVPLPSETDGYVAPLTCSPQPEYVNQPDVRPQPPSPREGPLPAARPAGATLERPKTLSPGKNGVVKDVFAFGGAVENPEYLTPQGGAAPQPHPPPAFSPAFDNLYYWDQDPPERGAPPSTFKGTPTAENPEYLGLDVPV
# [3] = reduced viability of SK-BR-3 breast cancer cells – cell-based, 24 h, human, pilot screen (AID 572); conditions: SK-BR-3 viability, CellTiter-Glo luminescence, at 10 µM, stronger effect = lower value;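 further: compound exposure lasted between 18 and 24 h rather than exactly 24 h; 100% = carrier-treated control wells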
# [4] = HUVEC growth inhibition – cell-based, human, primary screen (AID 575;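 active means viability at or below 30% in both replicate assays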;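 further: 100% = median of untreated cell wells with 0.1% DMSO on each plate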); conditions: HUVEC proliferation, CellTiter-Glo luminescence, 72 h; at 10 µM; stronger effect = lower value
# Method in brief: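 Test system: primary human umbilical vein endothelial cells; medium: endothelial basal medium with 2% FBS plus growth supplements; dosing: 10 µM compound only; times: 72 h treatment at 37 °C; signal: CTG luminescence; read-out: % viability relative to median vehicle-well signal on each plate; control set: vehicle and MePR control wells; plate: 384-well, collagen-coated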
# [5] = H69AR cell proliferation blockers – human, duplicate replicates, primary screen (AID 580;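 active means viability at or under a set limit in both replicates, limit being median viability minus 3 SD, cut at about 48% in these data, passing the limit was not always enough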;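 further: 100% = mean luminescence of untreated wells and 0% = no signal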); conditions: H69AR lung tumor cells viability, ATP luminescence, 72 h; at 10 µM; stronger effect = lower value
# [6] = MRP1 drug-resistance reversers in H69AR cells – cell-based, doxorubicin co-treatment, pilot screen (AID 601;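 active means viability loss from added drug above about 55%, and viability with drug at most 40%, in both replicates, limit read from the data, passing the limit was not always enough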); conditions: CellTiter-Glo, 72 h, at 10 µM; for differential viability (reversal): stronger effect = higher value
# [7] = yeast transport mutant growth inhibition pilot in 384-well plates, post-Golgi transport modulator project (AID 636; in the data active means inhibition above about 31%); conditions: absorbance 615 nm, about 18 h, stronger effect = higher value
# [8] = growth suppression of yeast trafficking mutant, preliminary HTS, modulators of trafficking downstream of Golgi apparatus project, 1536-format plate, OD 615 nm (AID 637; in the data active means inhibition above about 30%); conditions: yeast transport mutant growth, absorbance 615 nm, 18 h; stronger effect = higher value
# [9] = H69AR cells + 2 uM doxorubicin, measured here: viability with 2 uM doxorubicin, stronger effect = lower value
# [10] = H69AR cells, compound alone cytotoxicity
Compound,viability [1] [%],Her2 level [2],viability [3],viability [4],viability [5],differential viability (reversal) ([6]; H69AR cells + 2 uM doxorubicin),"viability [6, 9] [%]","viability [6, 10] [%]",inhibition [7],inhibition [8]
CCOc1ccc(S(=O)(=O)Nc2cccc(Cl)c2)cc1,86,74.5% (inactive),86% (inactive),50.7% (inactive),18.8% (active),-41.9% (inactive),60.7,18.8,-5.07% (inactive),-3.28% (inactive)
CCCOc1ccccc1NC(=O)c1c(-c2ccccc2)noc1C,84.5,92% (inactive),84.5% (inactive),79.7% (inactive),89% (inactive),7.04% (inactive),82,89,1.67% (inactive),5% (inactive)
Clc1cccc(Nc2c3c(nc4ncnn24)CCC3)c1,94.5,82.5% (inactive),94.5% (inactive),93% (inactive),83.8% (inactive),-5.48% (inactive),89.2,83.8,1.82% (inactive),9.84% (inactive)
CCOC(=O)CNS(=O)(=O)c1c(C)noc1C,110,104% (inactive),110% (inactive),70.6% (inactive),107% (inactive),20.6% (inactive),86.2,107,-4.47% (inactive),2.73% (inactive)
Cc1c(C(=O)O)c(-c2ccccc2)nn1-c1ccccc1,103,104% (inactive),103% (inactive),96.9% (inactive),92.1% (inactive),4.64% (inactive),87.5,92.1,-2.99% (inactive),-2.3% (inactive)
CCOc1ccc2cc(C#N)c(SCC(=O)N3CCOCC3)nc2c1,109,81.5% (inactive),109% (inactive),87.1% (inactive),74.6% (inactive),31.8% (inactive),42.8,74.6,-6.8% (inactive),1.94% (inactive)
CCOC(=O)Cn1c(N2CCOCC2)nc2c1c(=O)[nH]c(=O)n2C,106,85.5% (inactive),106% (inactive),89.7% (inactive),88.1% (inactive),-0.31% (inactive),88.4,88.1,-3.95% (inactive),-6.83% (inactive)
CCOc1cc(-c2nc(-c3ccccc3OC)no2)cc(OCC)c1OCC,90,96.5% (inactive),90% (inactive),97.4% (inactive),92.5% (inactive),-2.62% (inactive),95.1,92.5,-2.13% (inactive),22% (inactive)
N#CCCCCn1c(-c2cncs2)nc2ccccc21,93.5,126% (inactive),93.5% (inactive),84.2% (inactive),93.8% (inactive),13.5% (inactive),80.3,93.8,-5% (inactive),-5.33% (inactive)
O=C(CSc1nnc(-c2cccs2)o1)N1CCOCC1,107,92.5% (inactive),107% (inactive),99.4% (inactive),96.6% (inactive),-4.63% (inactive),101,96.6,-3.6% (inactive),-1.45% (inactive)
CCCCCc1c(O)c2ccccc2[nH]c1=O,108,91.5% (inactive),108% (inactive),124% (inactive),98.1% (inactive),3.62% (inactive),94.5,98.1,-1.71% (inactive),2.46% (inactive)
COc1ccccc1NC(=O)C1=C(C)Nc2nnnn2C1c1ccccc1OC (stereo not given),94,76.5% (inactive),94% (inactive),113% (inactive),98.9% (inactive),10.4% (inactive),88.5,98.9,-4.16% (inactive),-1.5% (inactive)
O=C(NCC(c1cccnc1)N1CCOCC1)c1ccco1 (stereo not given),97,71% (inactive),97% (inactive),106% (inactive),98.9% (inactive),8.38% (inactive),90.6,98.9,-4.87% (inactive),1.17% (inactive)
O=C(CCN1C(=O)C2C3C=CC(C3)C2C1=O)Nc1c(F)cc(F)cc1Br (stereo not given),99.5,91.5% (inactive),99.5% (inactive),90.2% (inactive),103% (inactive),20.3% (inactive),82.6,103,1.08% (inactive),-4.13% (inactive)
Cc1ccccc1NC(=O)C1CC(=O)N(c2ccccc2F)C1 (stereo not given),91.5,81% (inactive),91.5% (inactive),102% (inactive),100% (inactive),18.3% (inactive),82.1,100,-8.65% (inactive),6.89% (inactive)
O=C(NCC1CCCO1)C1c2ccccc2C(=O)N1C1CCCCCC1 (stereo not given),105,89% (inactive),105% (inactive),88.9% (inactive),104% (inactive),6.58% (inactive),97.6,104,-2.6% (inactive),1.43% (inactive)
CCN(CC)c1ccc(/C=N/n2nnnc2N)c(O)c1,119,80% (inactive),119% (inactive),57.6% (inactive),14.4% (active),-42.7% (inactive),57.2,14.4,0.52% (inactive),-1.15% (inactive)
CC(C)NC(=O)CSc1nnc(-c2ccc(C(C)(C)C)cc2)n1C,95,82% (inactive),95% (inactive),71.5% (inactive),103% (inactive),11.6% (inactive),91.4,103,-2.24% (inactive),-3.65% (inactive)
CCOCCCNc1ncnc2c1[nH]c1ccccc12,99,96.5% (inactive),99% (inactive),89.5% (inactive),90.3% (inactive),-13.3% (inactive),104,90.3,-2.63% (inactive),1.31% (inactive)
COc1ccc(C(=O)c2ccccc2)c(O)c1,86.5,110% (inactive),86.5% (inactive),97.7% (inactive),106% (inactive),13.6% (inactive),92,106,-3.33% (inactive),22.7% (inactive)
CCOC(=O)C1CCCN(CCCc2ccccc2)C1 (stereo not given),104,91% (inactive),104% (inactive),105% (inactive),90.8% (inactive),3.21% (inactive),87.6,90.8,-5.47% (inactive),-1.9% (inactive)
O=S(=O)(c1ccc2ccccc2c1)N1CCCCC1,102,82.5% (inactive),102% (inactive),78% (inactive),80.8% (inactive),5.72% (inactive),75.1,80.8,-1.95% (inactive),-8.67% (inactive)
CCCCCn1c(N2CCN(Cc3ccccc3)CC2)nc2c1c(=O)[nH]c(=O)n2C,110,78% (inactive),110% (inactive),93.3% (inactive),76.9% (inactive),23.7% (inactive),53.2,76.9,-6.67% (inactive),-2.46% (inactive)
O=C(Nc1ccon1)c1csc2c1CCCC2,92.5,85% (inactive),92.5% (inactive),83.2% (inactive),98.3% (inactive),10.9% (inactive),87.4,98.3,-5.66% (inactive),2% (inactive)
CNC(=O)Nc1cccc(C(F)(F)F)c1,105,82.5% (inactive),105% (inactive),93% (inactive),93.6% (inactive),-6.37% (inactive),100,93.6,-4.08% (inactive),0% (inactive)
COc1cccc(-c2csc3nnc(SCC(=O)c4ccc(NC(C)=O)cc4)n23)c1,108,106% (inactive),108% (inactive),92% (inactive),90% (inactive),-9.79% (inactive),99.8,90,-4.42% (inactive),-0.66% (inactive)
O=C(NCCC1=CCCCC1)N[C@@H](Cc1ccccc1)C(=O)O,104,114% (inactive),104% (inactive),100% (inactive),108% (inactive),14.2% (inactive),93.5,108,0.13% (inactive),0.16% (inactive)
CCCN1C=CC(=C2C(=O)c3ccccc3C2=O)C=C1,88,123% (inactive),88% (inactive),42.9% (inactive),40.8% (active),-3% (inactive),43.8,40.8,-1.92% (inactive),1% (inactive)
COc1cc(-c2nnc(SCc3c(F)cccc3Cl)o2)cc(OC)c1OC,70.5,103% (inactive),70.5% (inactive),68.5% (inactive),85.2% (inactive),3.85% (inactive),81.3,85.2,-4.19% (inactive),-4.1% (inactive)

# Source: PubChem BioAssay
